The results in this text go back to ChEMBL document CHEMBL1671867, “Novel polymyxin derivatives carrying only three positive charges are effective antibacterial agents” (Antimicrob Agents Chemother, 2008).

Holding throughout (assay type): functional
Test [1] relates to Escherichia coli. Description: Antibacterial activity against Escherichia coli ATCC […] by CLSI M7-A7 agar dilution method.
Test [2] deals with Escherichia coli. Description: Antibacterial activity against Escherichia coli IH3080 assessed as growth inhibition at 10 ug after 18 hrs by […] in presence of 1 ug/ml rifampin. (In agar dilution, organisms are placed on agar that contains the substance at set levels.)
The subject of test [3] is Escherichia coli. Description: Antibacterial activity against Escherichia coli IH3080 assessed as growth inhibition at 10 ug after 18 hrs by […].
The subject of test [4] is Escherichia coli. Kind of test: Antibacterial activity against Escherichia coli IH3080 assessed as reduction in bacterial count at 2 ug/ml using 2 day old compound stock solution. Also on record: scale not given: the % may be the effect or the level left.
For test [5], the system named is Candida albicans. Description: Antibacterial activity against Candida albicans ATCC 28366 by CLSI M7-A7 agar dilution method.
The test system of test [6] is Staphylococcus aureus. Description: Antibacterial activity against Staphylococcus aureus ATCC 25923 by CLSI M7-A7 agar dilution method. Put shortly: (§1)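 Agar dilution on Mueller-Hinton agar with test substance at 0.25 to 32 μg/ml in twofold steps. Spots of about 10^4 CFU applied with a multipoint inoculator.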
Test [7] relates to Escherichia coli. Description: Antibacterial activity against Escherichia coli SC 9253 by CLSI M7-A7 agar dilution method. In a few lines: as §1
Test [8] deals with Escherichia coli. Description: Antibacterial activity against Escherichia coli SC 9252 by CLSI M7-A7 agar dilution method.
Test [9] deals with Pseudomonas aeruginosa. Kind of test: Antibacterial activity against Pseudomonas aeruginosa ATCC 27853 by CLSI M7-A7 agar dilution method. In a few lines: as §1
The subject of test [10] is Acinetobacter baumannii. Description: Antibacterial activity against Acinetobacter baumannii by CLSI M7-A7 agar dilution method.
The subject of test [11] is Serratia marcescens. Kind of test: Antibacterial activity against Serratia marcescens ATCC 8100 by CLSI M7-A7 agar dilution method. Put shortly: as §1
Test [12] has as its system Acinetobacter baumannii. Description: Antibacterial activity against Acinetobacter baumannii ATCC 19606 by CLSI M7-A7 agar dilution method.
In test [13] the test system is Citrobacter freundii. Kind of test: Antibacterial activity against Citrobacter freundii ATCC 8090 by CLSI M7-A7 agar dilution method.
Test [14] has as its system Enterobacter cloacae. Kind of test: Antibacterial activity against Enterobacter cloacae by CLSI M7-A7 agar dilution method.
Test [15] deals with Enterobacter cloacae. Description: Antibacterial activity against Enterobacter cloacae CCUG52947 by CLSI M7-A7 agar dilution method.
Test [16] has as its system Enterobacter cloacae. Description: Antibacterial activity against Enterobacter cloacae ATCC 23355 by CLSI M7-A7 agar dilution method.
Test [17] relates to Klebsiella oxytoca. Description: Antibacterial activity against Klebsiella oxytoca CCUG51683 by CLSI M7-A7 agar dilution method. Put shortly:
as §1

Test [18] relates to Klebsiella oxytoca. Kind of test: Antibacterial activity against Klebsiella oxytoca ATCC 13182 by CLSI M7-A7 agar dilution method. In a few lines: as §1
Test [19] has as its system Klebsiella pneumoniae. Kind of test: Antibacterial activity against Klebsiella pneumoniae by CLSI M7-A7 agar dilution method. Put shortly:
as §1

The test system of test [20] is Escherichia coli. Kind of test: Antibacterial activity against Escherichia coli by CLSI M7-A7 agar dilution method. In a few lines:
as §1

The subject of test [21] is Klebsiella pneumoniae. Kind of test: Antibacterial activity against Klebsiella pneumoniae CCUG45421 by CLSI M7-A7 agar dilution method. Put shortly:
as §1

The test system of test [22] is Escherichia coli. Kind of test: Antibacterial activity against Escherichia coli IH3080 by CLSI M7-A7 agar dilution method.

Values after ≈ are worked out from the molar mass of the structure shown.

As usually defined, the MIC is the lowest concentration that inhibits growth of the organism. For the compound `CCCCCCCC(=O)N[C@H](C(=O)N[C@H](CO)C(=O)N[C@H]1CCNC(=O)[C@H]([C@@H](C)O)NC(=O)[C@H](CCN)NC(=O)[C@H](CCN)NC(=O)[C@H](CC(C)C)NC(=O)[C@@H](Cc2ccccc2)NC(=O)[C@H](CCN)NC1=O)[C@@H](C)O`, the MIC is 1 µg/mL (≈ 0.929 µM) in test [1]; above 32 µg/mL in test [5]; above 32 µg/mL in test [6]; above 32 µg/mL in test [7]; 32 µg/mL (≈ 29.7 µM) in [8]; 8 µg/mL (≈ 7.43 µM) in [9]. In addition, the MIC in test [10] was 4 µg/mL (≈ 3.72 µM); in test [11] it was above 32 µg/mL; in [12], 8 µg/mL (≈ 7.43 µM); in [13], 2 µg/mL (≈ 1.86 µM); in test [14] it was 2 µg/mL (≈ 1.86 µM); in [15], 2 µg/mL (≈ 1.86 µM). For the same compound, the MIC in test [16] came out at 2 µg/mL (≈ 1.86 µM); in test [17], 2 µg/mL (≈ 1.86 µM); in test [18], 2 µg/mL (≈ 1.86 µM); in [19], 1 µg/mL (≈ 0.929 µM); in test [20], 0.5 µg/mL (≈ 0.465 µM); in test [21], 4 µg/mL (≈ 3.72 µM). Moreover, the MIC in test [22] amounted to 1 µg/mL (≈ 0.929 µM). Further, the “inhibition zone (IZ)” value was 214 mm2 in [2] and 171 mm2 in test [3]. Also, in test [4], the Activity was 98%.
